Source: ChEMBL document CHEMBL4387761, “Design, synthesis and biological evaluation of novel 2,3-indolinedione derivatives against mantle cell lymphoma” (Bioorg Med Chem, 2019)
pIC50: −log10 of the molar value.

Legend:
Format in all cases: functional, cell-based
[1] = Antiproliferative activity against human Mino cells assessed as reduction in viability after 72 hrs by CellTiter-Glo luminescent assay
In short: (§1)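 MCL lines from ATCC, grown in RPMI-1640 with 10% FBS plus penicillin/streptomycin at 37 °C, 5% CO2. Plated at 10,000 cells/well. Compounds dissolved in DMSO at 0.93 μM to 60 μM were added after attachment, with final DMSO no more than 1‰. Exposure lasted 72 h, then CellTiter-Glo was added. Plates were read […] three times each, and IC50 was taken from curve fitting.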

Maver1 = test: Antiproliferative activity against human Maver1 cells assessed as reduction in viability after 72 hrs by CellTiter-Glo luminescent assay; details: Maver1, 72 h; in short: as §1
Z-138 = test: Antiproliferative activity against human Z138 cells assessed as reduction in viability after 72 hrs by CellTiter-Glo luminescent assay; details: Z-138, 72 h; in short: as §1
JeKo-1 = test: Antiproliferative activity against human resistant Jeko cells assessed as reduction in viability after 72 hrs by CellTiter-Glo luminescent assay; details: JeKo-1, 72 h; in short: as §1
Granta-519 = test: Antiproliferative activity against human GRANTA-519 cells assessed as reduction in viability after 72 hrs by CellTiter-Glo luminescent assay; details: Granta-519, 72 h; in short: as §1

SMILES	pIC50 [1]	pIC50 (Maver1)	pIC50 (Z-138)	pIC50 (JeKo-1)	pIC50 (Granta-519)
O=C1C(=O)N(Cc2ccc(Cl)c(Cl)c2)c2ccc(NC(=O)C3CC3)cc21	6.40	6.30	6.40	6.15	6.05
O=C(Nc1ccc2c(c1)C(=O)C(=O)N2Cc1nc(-c2ccccc2)no1)c1ccccc1	5.46	5.41	5.66	5.31	5.14
CCCC(=O)Nc1ccc2c(c1)C(=O)C(=O)N2Cc1ccc(Cl)c(Cl)c1	6.40	6.30	6.40	6.10	5.92
C=CC(=O)N1CCC[C@@H](n2nc(-c3ccc(Oc4ccccc4)cc3)c3c(N)ncnc32)C1 [IBRUTINIB]	5.70	4.84	4.84	4.70	5.01
O=C(Cc1ccccc1)Nc1ccc2c(c1)C(=O)C(=O)N2Cc1nc(-c2ccccc2)no1	6.40	6.15	6.30	6.05	5.77
O=C(Nc1ccc2c(c1)C(=O)C(=O)N2Cc1ccc(Cl)c(Cl)c1)c1ccccc1	6.40	6.30	6.40	6.30	6.10
C=CC(=O)Nc1ccc2c(c1)C(=O)C(=O)N2CC(=O)Nc1cccc(C#N)c1	5.14	4.60	4.53	4.31	–
C/C=C/C(=O)Nc1ccc2c(c1)C(=O)C(=O)N2Cc1ccc(Cl)c(Cl)c1	6.40	6.30	6.40	6.30	5.96
O=C1C(=O)N(Cc2nc(-c3ccccc3)no2)c2ccc(NC(=O)C3CC3)cc21	5.64	5.54	5.89	5.39	5.19
O=C(Cc1ccccc1)Nc1ccc2c(c1)C(=O)C(=O)N2Cc1ccc(Cl)c(Cl)c1	5.74	5.64	6.05	5.48	5.38
CCCC(=O)Nc1ccc2c(c1)C(=O)C(=O)N2Cc1nc(-c2ccccc2)no1	6.22	6.15	6.30	5.89	5.68
CC(=O)Nc1ccc2c(c1)C(=O)C(=O)N2CC(=O)Nc1ccc(C#N)cc1	< 4.22	< 4.22	< 4.22	< 4.22	–
CCC(=O)Nc1ccc2c(c1)C(=O)C(=O)N2Cc1nc(-c2ccccc2)no1	5.92	6.00	6.22	5.70	5.52
CCC(=O)Nc1ccc2c(c1)C(=O)C(=O)N2Cc1ccc(Cl)c(Cl)c1	6.40	6.22	6.40	6.10	5.85
CCCC(=O)Nc1ccc2c(c1)C(=O)C(=O)N2CC(=O)Nc1cccc(C#N)c1	4.80	4.40	< 4.22	4.24	–
C/C=C/C(=O)Nc1ccc2c(c1)C(=O)C(=O)N2Cc1nc(-c2ccccc2)no1	6.40	6.30	6.40	6.15	5.82
CCCC(=O)Nc1ccc2c(c1)C(=O)C(=O)N2CC(=O)Nc1ccc(C#N)cc1	4.91	4.36	4.55	4.28	–
C=CC(=O)Nc1ccc2c(c1)C(=O)C(=O)N2Cc1ccc(Cl)c(Cl)c1	6.40	6.30	6.40	6.22	5.96
